The text below walks through data of PubChem BioAssay.

The structures appear in SMILES notation. The source made the active and inactive calls. Unless noted, no stated cut-off is given here; in the data, active means inhibition above about 30%; inactive means the rest.

The nature of assay [1]: reducers of endogenous Her2 protein level, primary screen, SKBR3 breast tumor cells, AlphaScreen, ATP viability (AID 461;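 active means Her2 level under about 52% in both replicate screens, with viability over 70% of control, limit read from the data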;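 on Her2 level: lower value means less Her2 protein in the cells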;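 on viability: percent of carrier control wells set as 100% viability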). The conditions noted are these: 18-24 h, measured here: SKBR3 viability, ATP luminescence, at 10 µM. (In general: Bead proximity is the source of the signal in Alpha formats.)
Assay [2] addresses Receptor tyrosine-protein kinase erbB-2 (Homo sapiens) (UniProt P04626). Described as above. To be noted: 18-24 h, at 10 µM, stronger effect = lower value.
The nature of assay [3]: SK-BR-3 cell growth inhibitors, pilot screen, 24 h, human (AID 572;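 active means viability at or below 10% of carrier control in both of two separate runs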;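 further: compound exposure lasted between 18 and 24 h rather than exactly 24 h; 100% = carrier-treated control wells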). The conditions noted are these: SK-BR-3 viability, CellTiter-Glo luminescence, at 10 µM, stronger effect = lower value. In general terms: ATP-based viability assays read luminescence as a measure of living cells.
Assay [4] is described as follows: HUVEC growth inhibition – cell-based, human, primary screen (AID 575;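 active means viability at or below 30% in both replicate assays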;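 further: 100% = median of untreated cell wells with 0.1% DMSO on each plate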). To be noted: HUVEC proliferation, CellTiter-Glo luminescence, 72 h; at 10 µM; stronger effect = lower value. The gist of the method: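 material = primary HUVEC, no more than 12 passages | input = 1250 cells per well | controls = vehicle and MePR control wells | measured by = CTG luminescence | times = 72 h compound incubation | format = collagen-coated 384-well format | read-out = % viability vs DMSO wells | doses = single 10 µM dose, 0.1% DMSO, from 5x medium stock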

Assay [5] can be described thus: growth inhibitors of H69AR lung tumor, primary screen, human, duplicate replicates (AID 580;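 active means viability at or under a set limit in both replicates, limit being median viability minus 3 SD, cut at about 48% in these data, passing the limit was not always enough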;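 further: 100% = mean luminescence of untreated wells and 0% = no signal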). To be noted: H69AR lung tumor cells viability, ATP luminescence, 72 h; at 10 µM; stronger effect = lower value.
A short description of assay [6]: reversal of MRP1-mediated doxorubicin resistance, pilot screen, H69AR cells, doxorubicin co-treatment (AID 601;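 active means viability loss from added drug above about 55%, and viability with drug at most 40%, in both replicates, limit read from the data, passing the limit was not always enough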). To be noted: CellTiter-Glo, 72 h, at 10 µM; for differential viability (reversal): stronger effect = higher value.
Assay [7] can be described thus: 384-well plate pilot, post-Golgi transport modulator project, inhibition of yeast transport mutant growth (AID 636; in the data active means inhibition above about 31%). To be noted: absorbance 615 nm, about 18 h, stronger effect = higher value.
The nature of assay [8]: growth suppression of yeast trafficking mutant, preliminary HTS, modulators of trafficking downstream of Golgi apparatus project, 1536-format plate, OD 615 nm (AID 637). To be noted: yeast transport mutant growth, absorbance 615 nm, 18 h; stronger effect = higher value.
The mark [9] stands for this setting: H69AR cells + 2 uM doxorubicin, measured here: viability with 2 uM doxorubicin, stronger effect = lower value.
The mark [10] stands for this setting: H69AR cells, compound alone cytotoxicity.

Chain of Receptor tyrosine-protein kinase erbB-2 (Homo sapiens) (P04626 whole entry, looked up): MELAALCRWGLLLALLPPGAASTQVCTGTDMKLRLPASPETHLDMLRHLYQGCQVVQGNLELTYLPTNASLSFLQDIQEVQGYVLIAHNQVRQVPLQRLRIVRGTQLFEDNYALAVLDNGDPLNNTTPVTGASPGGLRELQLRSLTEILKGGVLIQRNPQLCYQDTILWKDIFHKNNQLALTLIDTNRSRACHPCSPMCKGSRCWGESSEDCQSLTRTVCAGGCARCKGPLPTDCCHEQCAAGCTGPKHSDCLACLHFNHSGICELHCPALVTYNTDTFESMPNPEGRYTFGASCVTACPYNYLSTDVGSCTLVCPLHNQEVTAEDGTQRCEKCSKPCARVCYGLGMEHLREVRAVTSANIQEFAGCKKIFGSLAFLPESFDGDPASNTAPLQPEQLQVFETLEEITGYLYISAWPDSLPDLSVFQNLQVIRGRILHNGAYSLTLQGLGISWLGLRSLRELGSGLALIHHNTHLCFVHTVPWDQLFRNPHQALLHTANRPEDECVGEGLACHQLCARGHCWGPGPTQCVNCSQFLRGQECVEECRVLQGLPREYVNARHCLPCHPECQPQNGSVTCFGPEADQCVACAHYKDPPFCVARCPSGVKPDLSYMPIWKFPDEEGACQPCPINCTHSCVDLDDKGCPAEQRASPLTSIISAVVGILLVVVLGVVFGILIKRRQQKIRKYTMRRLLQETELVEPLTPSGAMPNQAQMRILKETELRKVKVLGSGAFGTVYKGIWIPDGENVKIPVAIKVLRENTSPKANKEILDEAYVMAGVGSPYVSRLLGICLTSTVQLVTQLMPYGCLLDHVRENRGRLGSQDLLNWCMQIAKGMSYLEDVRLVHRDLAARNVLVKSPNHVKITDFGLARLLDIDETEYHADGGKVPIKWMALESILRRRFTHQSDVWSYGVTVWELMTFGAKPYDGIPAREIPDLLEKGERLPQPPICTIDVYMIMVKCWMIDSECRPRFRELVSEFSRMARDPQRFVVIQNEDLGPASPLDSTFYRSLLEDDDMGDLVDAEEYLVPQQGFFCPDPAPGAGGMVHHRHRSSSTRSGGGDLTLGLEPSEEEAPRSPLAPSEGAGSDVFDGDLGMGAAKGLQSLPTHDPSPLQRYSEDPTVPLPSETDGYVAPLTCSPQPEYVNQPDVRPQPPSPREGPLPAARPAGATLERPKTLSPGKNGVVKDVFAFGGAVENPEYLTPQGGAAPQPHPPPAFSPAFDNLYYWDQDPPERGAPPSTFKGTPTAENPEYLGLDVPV

The viability is a read-out of living cells in per cent, often relative to untreated cells. The inhibition is the change of the read-out against control, counted positive when it falls. For the compound `Cc1cc(C)n2cc(CSc3nnnn3-c3ccc(Cl)cc3)nc2n1`, the viability in assay [1] was 89.5%; in assay [3], 89.5% (inactive); in assay [4], 94.1% (inactive); in assay [5] it was 97.6% (inactive); in assay [6] (setting [9]), 90.5%; in assay [6] (setting [10]), 97.6%. Moreover, the Her2 level in assay [2] was 89% (inactive). Further, the differential viability (reversal) in assay [6] (H69AR cells + 2 uM doxorubicin) was 7.13% (inactive). Besides, the inhibition in assay [7] is -1.73% (inactive); in assay [8], 0.65% (inactive).

On to `CCOC(=O)N1CCN(C(=O)CSCC(=O)Nc2nc(-c3ccc(OC)cc3)cs2)CC1`, for which the viability in assay [1] is 116%; in assay [3] it was 116% (inactive); in assay [4], 77.8% (inactive); in assay [5], 94.9% (inactive); in assay [6] (setting [9]), 93.1%; in assay [6] (setting [10]), 94.9%. For the same compound, the Her2 level in assay [2] was 104% (inactive). In addition, the differential viability (reversal) in assay [6] (H69AR cells + 2 uM doxorubicin) was 1.77% (inactive). Moreover, the inhibition in assay [7] is -1.3% (inactive); in assay [8], -6.89% (inactive).

As for `CCN(CC)c1ccc(NC(=O)CN2CCN(CC(=O)Nc3ccccc3F)CC2)cc1`, the viability in assay [1] is 81.5%; in assay [3] it was 81.5% (inactive); in assay [4], 80.2% (inactive); in assay [5] it was 99.6% (inactive); in assay [6] (setting [9]), 88.6%; in assay [6] (setting [10]) it was 99.6%. For the same compound, the Her2 level in assay [2] is 93.5% (inactive). Moreover, the differential viability (reversal) in assay [6] (H69AR cells + 2 uM doxorubicin) was 11% (inactive). For the same compound, the inhibition in assay [7] was -3.95% (inactive); in assay [8], -1.33% (inactive).

For `O=S1(=O)N=C(Nc2nc3c(s2)CCCC3)c2ccccc21`, the viability in assay [1] is 82%; in assay [3], 82% (inactive); in assay [4] it was 85.4% (inactive); in assay [5] it was 78.9% (inactive); in assay [6] (setting [9]), 82.7%; in assay [6] (setting [10]), 78.9%. Moreover, the Her2 level in assay [2] was 112% (inactive). The differential viability (reversal) in assay [6] (H69AR cells + 2 uM doxorubicin) is -3.82% (inactive). Besides, the inhibition in assay [7] was 0.93% (inactive); in assay [8], -7.62% (inactive).

Consider `COc1ccc(NC(=O)CSc2nnc(-c3ccccc3C)n2C)cc1`, for which the viability is 96.5% in assay [1]; 96.5% (inactive) in assay [3]; 113% (inactive) in assay [4]; 100% (inactive) in assay [5]; 86.4% in assay [6] (setting [9]); 100% in assay [6] (setting [10]). In assay [2], the Her2 level was 108% (inactive). The differential viability (reversal) in assay [6] (H69AR cells + 2 uM doxorubicin) is 13.8% (inactive). For the same compound, the inhibition in assay [7] is -4.55% (inactive); in assay [8] it was -5.17% (inactive).

Turning to `CCC(C)(C(=O)NC1CCCC1)N(C(=O)c1cnccn1)c1c(C)n(C)n(-c2ccccc2)c1=O` (stereo not given), the viability was 97% in assay [1]; 97% (inactive) in assay [3]; 94.4% (inactive) in assay [4]; 91.4% (inactive) in assay [5]; 91.2% in assay [6] (setting [9]); 91.4% in assay [6] (setting [10]). For the same compound, the Her2 level in assay [2] was 124% (inactive). The differential viability (reversal) in assay [6] (H69AR cells + 2 uM doxorubicin) is 0.145% (inactive). Moreover, the values for the inhibition in assay [7] and in assay [8] were 2.34% (inactive) and -7.38% (inactive), respectively.

As for `CC(=O)NCCn1c(SCC(=O)NCC2CCCO2)nc2ccccc2c1=O` (stereo not given), the viability is 95% in assay [1]; 95% (inactive) in assay [3]; 109% (inactive) in assay [4]; 98.5% (inactive) in assay [5]; 88.4% in assay [6] (setting [9]); 98.5% in assay [6] (setting [10]). Besides, the Her2 level in assay [2] is 99% (inactive). Also, the differential viability (reversal) in assay [6] (H69AR cells + 2 uM doxorubicin) is 10.1% (inactive). Also, the inhibition in assay [7] was -0.26% (inactive); in assay [8], -8.1% (inactive).

With `CCCCCC1CC(CC(=O)O)C(=O)O1` (stereo not given), the viability in assay [1] is 100%; in assay [3], 100% (inactive); in assay [4] it was 82.5% (inactive); in assay [5], 104% (inactive); in assay [6] (setting [9]), 96.2%; in assay [6] (setting [10]), 104%. Further, in assay [2], the Her2 level is 96% (inactive). Further, the differential viability (reversal) in assay [6] (H69AR cells + 2 uM doxorubicin) is 7.44% (inactive). Also, the values for the inhibition in assay [7] and in assay [8] were -4.87% (inactive) and 7.67% (inactive), respectively.

On to `C=CCn1c(SCC(=O)Nc2ccccc2OC)nnc1-c1ccco1`, for which the viability is 95% in assay [1]; 95% (inactive) in assay [3]; 95.2% (inactive) in assay [4]; 67.7% (inactive) in assay [5]; 84.5% in assay [6] (setting [9]); 67.7% in assay [6] (setting [10]). Further, in assay [2], the Her2 level was 89.5% (inactive). Besides, the differential viability (reversal) in assay [6] (H69AR cells + 2 uM doxorubicin) was -16.8% (inactive). The results for the inhibition in assay [7] and in assay [8] were -4.67% (inactive) and 2.9% (inactive), respectively.

On to `COc1ccc(C2CC(C(F)(F)F)n3ncc(C(=O)NCc4cccnc4)c3N2)cc1OC` (stereo not given), for which the viability in assay [1] is 86.5%; in assay [3], 86.5% (inactive); in assay [4], 94.2% (inactive); in assay [5], 91.1% (inactive); in assay [6] (setting [9]), 79.5%; in assay [6] (setting [10]), 91.1%. Moreover, the Her2 level in assay [2] was 93% (inactive). Besides, the differential viability (reversal) in assay [6] (H69AR cells + 2 uM doxorubicin) was 11.6% (inactive). Besides, the inhibition in assay [7] is -4.47% (inactive); in assay [8], 2.33% (inactive).

Regarding `COC(=O)c1c(NC(=O)CSc2nnc(-c3cccnc3)n2Cc2ccco2)sc(C)c1C`, the viability in assay [1] was 87%; in assay [3], 87% (inactive); in assay [4], 71.5% (inactive); in assay [5], 83.7% (inactive); in assay [6] (setting [9]) it was 74.5%; in assay [6] (setting [10]), 83.7%. Besides, the Her2 level in assay [2] is 77% (inactive). For the same compound, the differential viability (reversal) in assay [6] (H69AR cells + 2 uM doxorubicin) was 9.16% (inactive). The inhibition is -5.14% (inactive) in assay [7] and -6.03% (inactive) in assay [8].

As for `COC(=O)CSc1nc(C)c(C(C)=O)cc1C#N`, the viability in assay [1] is 92%; in assay [3] it was 92% (inactive); in assay [4], 111% (inactive); in assay [5] it was 90.1% (inactive); in assay [6] (setting [9]), 80.4%; in assay [6] (setting [10]), 90.1%. Besides, the Her2 level in assay [2] was 90.5% (inactive). For the same compound, the differential viability (reversal) in assay [6] (H69AR cells + 2 uM doxorubicin) was 9.68% (inactive). Also, the inhibition in assay [7] was -0.93% (inactive); in assay [8], -0.65% (inactive).

Turning to `O=C(Nc1ccccc1C(=O)N1CCCCCC1)c1cccc(S(=O)(=O)N2CCOCC2)c1`, the viability was 95.5% in assay [1]; 95.5% (inactive) in assay [3]; 94.1% (inactive) in assay [4]; 95.5% (inactive) in assay [5]; 103% in assay [6] (setting [9]); 95.5% in assay [6] (setting [10]). For the same compound, the Her2 level in assay [2] is 96% (inactive). Further, the differential viability (reversal) in assay [6] (H69AR cells + 2 uM doxorubicin) is -7.13% (inactive). Moreover, the figures for the inhibition in assay [7] and in assay [8] were -1.84% (inactive) and -1.45% (inactive), respectively.

With `Cc1ccc(C)c(-c2nc3cc(N)ccc3o2)c1`, the viability in assay [1] is 78.5%; in assay [3], 78.5% (inactive); in assay [4], 46.6% (inactive); in assay [5], 102% (inactive); in assay [6] (setting [9]), 93.8%; in assay [6] (setting [10]), 102%. The Her2 level in assay [2] was 106% (inactive). The differential viability (reversal) in assay [6] (H69AR cells + 2 uM doxorubicin) is 8.46% (inactive). Besides, the inhibition in assay [7] is -1.18% (inactive); in assay [8], -6.03% (inactive).
